This note sets out measurements from ChEMBL document CHEMBL1151811, “Isolation, structure elucidation, and biological activity of virgineone from Lachnum Wirgineum using the genome-wide Candida albicans fitness test” (2009).

In one assay the test system is Clavispora lusitaniae. The experiment in a line: Antifungal activity against Candida lusitaniae MY1396 after 20 hrs. The assay is classed as functional. Particulars: MY1396, 20 h. A digest of the protocol:
(§1)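 Broth MIC with cells seeded at 10⁵ cfu/mL and exposed to 2-fold serial compound dilutions in growth medium, 37 °C for 20 h. MIC taken as the minimum inhibitory concentration.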

Another assay deals with Pichia kudriavzevii. Put plainly: Antifungal activity against Candida krusei ATCC 6258 after 20 hrs. Type of assay: functional. Particulars: ATCC 6258, 20 h. A digest of the protocol: (§2)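 Broth MIC. Cells inoculated at 10⁵ cfu/mL in growth medium with 2-fold serial dilutions of compound. Incubated 20 h at 37 °C. MIC taken as minimum inhibitory concentration. For line 2 the medium held 50% mouse serum.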

Assay [1] has as its system Aspergillus fumigatus. The experiment in a line: Antifungal activity against Aspergillus fumigatus MF5568 after 20 hrs. The assay is classed as functional. The settings on record: MF5568, 20 h. An outline of the steps:
as §1

For assay [2], the system named is Aspergillus fumigatus. The experiment in a line: Antifungal activity against Aspergillus fumigatus MF5568 in presence of 50% human serum after 20 hrs. The assay is classed as functional. The settings on record: MF5568, 20 h. A digest of the protocol:
as §1

Assay [3] deals with Trichophyton mentagrophytes. Put plainly: Antifungal activity against Trichophyton mentagrophytes MF7004 after 20 hrs. Particulars: MF7004, 20 h. The assay is classed as functional. An outline of the steps: as §1
The next assay concerns Staphylococcus aureus. Put plainly: […] activity against Staphylococcus aureus MB2865. The assay is classed as functional.
Assay [4] has as its system Candida albicans. The experiment in a line: Antifungal activity against Candida albicans MY1055 infected in DBA/2 mouse assessed as mouse mortality at 100 mg/kg, ip twice daily measured after 4 days postinfection. The assay is classed as functional. The settings on record: route intraperitoneal. An outline of the steps:
(§3)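 Mice infected iv via lateral tail vein with C. albicans MY1055 at 2.51 × 10⁴ cfu/mouse. Five DBA/2 mice per group, dosed ip twice daily; compound formulated in 5% DMSO in sterile distilled water. Mortality and general health observed for 4 days after challenge.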

In assay [5] the test system is Candida albicans. The experiment in a line: Antifungal activity against Candida albicans MY1055 infected in DBA/2 mouse assessed as mouse mortality at 50 mg/kg, ip twice daily measured after 4 days postinfection. Type of assay: functional. Particulars: route intraperitoneal. An outline of the steps: as §3
Assay [6] has as its system Candida albicans. Put plainly: Antifungal activity against Candida albicans MY1055 infected in DBA/2 mouse assessed as reduction in fugal CFU treated mouse twice daily measured after 4 days postinfection. Type of assay: functional, organism-based. A digest of the protocol: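 DBA/2 mice (5 per group) were infected iv via lateral tail vein with 2.51 × 10⁴ cfu/mouse. They were dosed ip twice daily at 100 or 50 mg/kg in 5% DMSO/sterile water. On day 4, kidneys were homogenized in saline, diluted 10-fold serially, plated on SDA and incubated at 35 °C for 30–48 h. Cfu/g kidney were compared with sham-treated controls by paired two-tailed t-test.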

In the next assay the test system is Nakaseomyces glabratus. The experiment in a line: Antifungal activity against Candida glabrata MY1381 after 20 hrs. Particulars: MY1381, 20 h. The assay is classed as functional. A digest of the protocol:
as §2

Another assay relates to Candida parapsilosis. Put plainly: Antifungal activity against Candida parapsilosis ATCC 22019 after 20 hrs. The assay is classed as functional. The settings on record: Lodderomyces parapsilosis, ATCC 22019, 20 h. An outline of the steps:
as §2

Assay [7] has as its system Candida albicans. The experiment in a line: Antifungal activity against Candida albicans MY1055 after 20 hrs. Type of assay: functional. Particulars: MY1055, 20 h. A digest of the protocol:
as §2

The subject of assay [8] is Candida albicans. The experiment in a line: Antifungal activity against Candida albicans MY1055 in presence of 50% mouse serum after 20 hrs. Type of assay: functional. Particulars: MY1055, 20 h. An outline of the steps: as §2

What is called MIC is the lowest concentration found to suppress growth.

Values after ≈ are worked out from the molar mass of the structure shown. Active and inactive are the calls of the source. No cut-off for these calls is given here.

As for `CC(CCCCCCCCC(=O)CCCCCCCCCC(O)CO[C@@H]1O[C@H](CO)[C@@H](O)[C@H](O)[C@@H]1O)C(=O)C1=C(O)C(Cc2ccc(O)cc2)NC1=O` (stereo partly drawn) [VIRGINEONE], the MIC is 4 µg/mL (≈ 5.33 µM) against Clavispora lusitaniae; 16 µg/mL (≈ 21.3 µM) in the assay with Pichia kudriavzevii; 8 µg/mL (≈ 10.7 µM) against Aspergillus fumigatus [1]; above 32 µg/mL in the assay on Aspergillus fumigatus [2]; 8 µg/mL (≈ 10.7 µM) in assay [3]; 16 µg/mL (≈ 21.3 µM) in the assay with Staphylococcus aureus. Also, the MIC with Nakaseomyces glabratus was 8 µg/mL (≈ 10.7 µM); against Candida parapsilosis it was 8 µg/mL (≈ 10.7 µM); in the assay on Candida albicans [7], 8 µg/mL (≈ 10.7 µM); in the assay with Candida albicans [8], above 32 µg/mL. Further, the Activity with Candida albicans [4] worked out at 100%; in the assay on Candida albicans [5], 40%. For the same compound, in the assay on Candida albicans [6], the result was inactive.
With `CC[C@H](C)C[C@H](C)CCCCCCCCC(=O)N[C@H]1C[C@@H](O)[C@@H](NCCN)NC(=O)[C@@H]2[C@@H](O)CCN2C(=O)[C@H]([C@H](O)CCN)NC(=O)[C@H]([C@H](O)[C@@H](O)c2ccc(O)cc2)NC(=O)[C@@H]2C[C@@H](O)CN2C(=O)[C@H]([C@@H](C)O)NC1=O` [CASPOFUNGIN], the MIC in the assay on Clavispora lusitaniae was below 0.03 µg/mL; against Pichia kudriavzevii it was 1 µg/mL (≈ 0.915 µM); with Aspergillus fumigatus [1], 32 µg/mL (≈ 29.3 µM); in the assay on Aspergillus fumigatus [2] it was 32 µg/mL; in assay [3] it was 32 µg/mL (≈ 29.3 µM); in the assay with Staphylococcus aureus, above 32 µg/mL. In addition, the minimum inhibitory concentration (MIC) against Nakaseomyces glabratus was 0.25 µg/mL (≈ 0.229 µM); against Candida parapsilosis, 0.5 µg/mL (≈ 0.457 µM); against Candida albicans [7] it was 0.5 µg/mL (≈ 0.457 µM); in the assay on Candida albicans [8], 0.25 µg/mL.
